This note sets out measurements from ChEMBL document CHEMBL1156597, “Structure-activity relationship of kahalalide F synthetic analogues” (J Med Chem, 2008).

Assay [1] relates to SK-MEL-28. The experiment in a line: Cytotoxicity against human SK-MEL-28 cells.
The test system of the next assay is HT-29. The assay can be described thus: Cytotoxicity against human HT29 cells after 48 hrs by SRB assay. In kind it is functional, cell-based. As to conditions: Homo sapiens, HT-29, 48 h; for CC50: read-out: LC50 (the source's name). An outline of the steps: (§1)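 Cells grown in RPMI 1640 with 10% FBS and penicillin/streptomycin at 37 °C and 5% CO₂, trypsinized, then seeded at 5 × 10³/well. After 18 h drug-free attachment, samples in DMSO/EtOH/PBS (0.5:0.5:99) were added for 48 h continuous exposure. Cells were fixed with cold TCA (1 h, 4 °C) and stained with SRB (10 min). Tris-solubilized stain read at 490 nm. Triplicate wells, mean ± SD; GI₅₀ derived.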

The test system of a further assay is DU-145. The experiment in a line: Cytotoxicity against human DU145 cells after 48 hrs by SRB assay. In kind it is functional, cell-based. As to conditions: Homo sapiens, DU-145, 48 h; for CC50: read-out: LC50 (the source's name). An outline of the steps:
as §1

The subject of a further assay is A549. The assay can be described thus: Cytotoxicity against human A549 cells after 48 hrs by SRB assay. As to conditions: Homo sapiens, A549, 48 h. It counts as functional, cell-based. An outline of the steps: as §1
A short description of assay [2]: Cytotoxicity against human HeLa-APL cells after 48 hrs by SRB assay. It counts as functional. An outline of the steps: as §1
A short description of assay [3]: Cytotoxicity against human IGROV cells after 48 hrs by SRB assay. In kind it is functional. As to conditions: for CC50: read-out: LC50 (the source's name); for GI50: read-out: GI50. In outline: as §1
Assay [4] relates to SK-MEL-28. The experiment in a line: Cytotoxicity against human SK-MEL-28 cells after 48 hrs by SRB assay. As to conditions: Homo sapiens, SK-MEL-28, 48 h; for CC50: read-out: LC50 (the source's name). It counts as functional, cell-based. In outline: as §1
Assay [5] deals with LoVo. The experiment in a line: Cytotoxicity against human LoVo cells after 48 hrs by SRB assay. It counts as functional. Conditions: for CC50: read-out: LC50 (the source's name).
The next assay relates to PANC-1. The experiment in a line: Cytotoxicity against human PANC1 cells after 48 hrs by SRB assay. In kind it is functional. Conditions: PANC-1, 48 h; for CC50: read-out: LC50 (the source's name). In outline:
as §1

Assay [6] can be described thus: Cytotoxicity against human IGROV-ET cells after 48 hrs by SRB assay. It counts as functional. As to conditions: for CC50: read-out: LC50 (the source's name); for GI50: read-out: GI50. An outline of the steps: as §1
The next assay concerns LNCaP. The assay can be described thus: Cytotoxicity against human LNcaP cells after 48 hrs by SRB assay. Conditions: for CC50: read-out: LC50 (the source's name). It counts as functional. In outline:
as §1

The subject of another assay is HeLa. The experiment in a line: Cytotoxicity against human HeLa cells after 48 hrs by SRB assay. It counts as functional. Conditions: for CC50: read-out: LC50 (the source's name). An outline of the steps:
as §1

In the next assay the test system is K562. The experiment in a line: Cytotoxicity against human K562 cells after 48 hrs by SRB assay. It counts as functional. As to conditions: K562, 48 h; for CC50: read-out: LC50 (the source's name). An outline of the steps: as §1
In assay [7] the test system is LoVo. The assay can be described thus: Cytotoxicity against human doxorubicin resistant LoVo cells after 48 hrs by SRB assay. It counts as functional. As to conditions: for CC50: read-out: LC50 (the source's name). An outline of the steps: as §1
The subject of a further assay is SK-BR-3. The experiment in a line: Cytotoxicity against human SKBR3 cells after 48 hrs by SRB assay. In kind it is functional. As to conditions: SK-BR-3, 48 h; for CC50: read-out: LC50 (the source's name); for GI50: read-out: GI50. In outline:
as §1

Take `C/C=C1\NC(=O)[C@H](Cc2ccccc2)NC(=O)[C@@H](C(C)C)NC(=O)[C@@H]([C@H](C)CC)NC(=O)[C@H](NC(=O)[C@H](NC(=O)[C@H]2CCCN2C(=O)[C@H](NC(=O)[C@@H](NC(=O)[C@@H](NC(=O)[C@H](NC(=O)CCCC(C)C)C(C)C)[C@@H](C)O)C(C)C)C(C)C)[C@H](C)CC)[C@H](C)OC(=O)[C@H](C(C)C)NC1=O`: the IC50 in the assay with SK-MEL-28 [1], in the assay with HT-29 and with DU-145 was 3670 nM each time.

With `C/C=C1\NC(=O)[C@H](Cc2ccccc2)NC(=O)[C@@H](C(C)C)NC(=O)[C@@H]([C@H](C)CC)NC(=O)[C@H](NC(=O)[C@H](NC(=O)[C@H](CCCN)NC(=O)[C@H]2CCCN2C(=O)[C@H](NC(=O)[C@@H](NC(=O)[C@H](NC(=O)[C@H](NC(=O)CCCC(C)C)C(C)C)[C@@H](C)O)C(C)C)C(C)C)[C@H](C)CC)[C@H](C)OC(=O)[C@H](C(C)C)NC1=O`, the LC50 in the assay on A549 came out at 1810 nM. The compound also had an LC50 (concentration giving 50% net cell kill) in [2] of 1800 nM. Also, the CC50 in the assay with HT-29 is 4710 nM; in the assay with DU-145, 1460 nM; in assay [3], 791 nM; in the assay on SK-MEL-28 [4], 1620 nM; with LoVo [5], 4750 nM; with PANC-1, 1770 nM. Besides, the CC50 was determined as 1050 nM in assay [6]; 1490 nM in the assay with LNCaP; 1920 nM in the assay with HeLa; 1930 nM with K562; 22300 nM in the assay on LoVo [7]; 1140 nM in the assay on SK-BR-3. Besides, the total growth inhibition concentration (TGI) turned out to be 8960 nM with LoVo [5] and 1930 nM with K562. In the assay on K562, this compound displayed a GI50 of 1930 nM.

Regarding `C/C=C1\NC(=O)[C@H](Cc2ccccc2)NC(=O)[C@@H](C(C)C)NC(=O)[C@@H]([C@H](C)CC)NC(=O)[C@H](NC(=O)[C@H](NC(=O)[C@H](CCCN)NC(=O)[C@H]2CCCN2C(=O)[C@H](NC(=O)[C@H](CCC(=O)O)NC(=O)[C@@H](NC(=O)[C@H](NC(=O)CCCC(C)C)C(C)C)[C@@H](C)O)C(C)C)[C@H](C)CC)[C@H](C)OC(=O)[C@H](C(C)C)NC1=O`, the LC50 in the assay with A549 is 1790 nM. The compound also came in with an LC50 (concentration giving 50% net cell kill) in [2] of 1420 nM. In addition, the CC50 with HT-29 is 2330 nM; in the assay on DU-145 it was 1660 nM; in assay [3], 842 nM; in the assay on SK-MEL-28 [4], 1820 nM; in the assay on LoVo [5], 3860 nM; in the assay on PANC-1, 2270 nM. Also, the CC50 was 632 nM in [6]; 1370 nM in the assay with LNCaP; 1350 nM in the assay on HeLa; 1890 nM in the assay on K562; 3670 nM in the assay with LoVo [7]; 1040 nM in the assay on SK-BR-3.

The compound `C/C=C1\NC(=O)[C@H](Cc2ccccc2)NC(=O)[C@@H](C(C)C)NC(=O)[C@@H]([C@H](C)CC)NC(=O)[C@H](NC(=O)[C@H](NC(=O)[C@H](CCCN)NC(=O)[C@H]2CCCN2C(=O)[C@H](NC(=O)[C@@H](NC(=O)[C@@H](NC(=O)[C@H](NC(=O)CCCC(C)C)C(C)C)[C@@H](C)O)[C@@H](C)O)C(C)C)[C@H](C)CC)[C@H](C)OC(=O)[C@H](C(C)C)NC1=O` showed an LC50 in the assay on A549 of 1820 nM. In [2], this compound returned an LC50 (concentration giving 50% net cell kill) of 1450 nM. The GI50 in the assay on HT-29 was found to be 11000 nM; in the assay on LoVo [5], 2970 nM; in the assay on PANC-1, 5510 nM; in [6], 1910 nM; in the assay with LoVo [7], 2990 nM; in the assay on SK-BR-3, 2070 nM. Besides, the TGI in the assay on HT-29 worked out at 8870 nM; with LoVo [5], 3350 nM; in the assay with PANC-1 it was 4560 nM; in [6] it was 1750 nM; in the assay on LoVo [7] it was 2900 nM; in the assay on SK-BR-3 it was 2430 nM. Moreover, the CC50 in the assay on HT-29 turned out to be 2370 nM; in the assay on DU-145 it was 1690 nM; in assay [3], 859 nM; in the assay on SK-MEL-28 [4] it was 1860 nM; in the assay on LoVo [5], 3770 nM; in the assay on PANC-1, 2320 nM. For the same compound, the CC50 is 644 nM in assay [6]; 1400 nM in the assay on LNCaP; 1380 nM in the assay on HeLa; 1930 nM in the assay on K562; 2820 nM in the assay on LoVo [7]; 1060 nM in the assay with SK-BR-3.

In the case of `C/C=C1\NC(=O)[C@H](Cc2ccccc2)NC(=O)[C@@H](C(C)C)NC(=O)[C@@H]([C@H](C)CC)NC(=O)[C@H](NC(=O)[C@H](NC(=O)[C@H](CCCN)NC(=O)[C@H]2CCCN2C(=O)[C@H](NC(=O)[C@@H](NC(=O)[C@@H](NC(=O)[C@H](NC(=O)CCCC(C)C)C(C)C)[C@@H](C)O)C(C)C)C(C)C)[C@H](C)CC)[C@@H](C)OC(=O)[C@H](C(C)C)NC1=O`, the LC50 in the assay with A549 came to 1920 nM. The same compound had an LC50 (concentration giving 50% net cell kill) in assay [2] of 2360 nM. In addition, the CC50 in the assay on HT-29 is 3790 nM; in the assay with DU-145, 10600 nM; in [3] it was 72400 nM; in the assay with SK-MEL-28 [4], 1770 nM; with LoVo [5], 5540 nM; in the assay with PANC-1, 8900 nM. The CC50 turned out to be 2130 nM in assay [6]; 4920 nM in the assay with LNCaP; 1910 nM in the assay with HeLa; 4420 nM in the assay with K562; 4080 nM with LoVo [7]; 1690 nM in the assay with SK-BR-3. Further, the TGI was found to be 106000 nM in [3], 4480 nM in assay [6], 20300 nM in the assay with LNCaP and 7370 nM in the assay with LoVo [7]. For the same compound, the concentration for 50% growth inhibition (GI50) turned out to be 73200 nM in assay [3], 3760 nM in assay [6], 19300 nM in the assay with LNCaP and 6030 nM in the assay with LoVo [7].

`C/C=C1\NC(=O)[C@H](Cc2ccccc2)NC(=O)[C@@H](C(C)C)NC(=O)[C@@H]([C@H](C)CC)NC(=O)[C@H](NC(=O)[C@H](NC(=O)[C@H](CCCN)NC(=O)[C@H]2CCCN2C(=O)[C@H](NC(=O)[C@@H](NC(=O)[C@@H](NC(=O)[C@H](NC(=O)CCCC(C)C)C(C)C)[C@@H](C)O)C(C)C)C(C)C)[C@H](C)CC)[C@H](C)OC(=O)[C@H](C(C)C)NC1=O` [KAHALALIDE F] returned an LC50 in the assay on A549 of 4520 nM. Also, the TGI in the assay on A549 was found to be 2200 nM; in assay [2] it was 2020 nM; in the assay on HT-29, 915 nM; in the assay with DU-145, 1720 nM; in assay [3] it was 1180 nM; with SK-MEL-28 [4] it was 2260 nM. Further, the TGI with LoVo [5] came out at 614 nM; with PANC-1, 3330 nM; in assay [6] it was 1300 nM; in the assay on LNCaP, 1960 nM; in the assay with HeLa, 1970 nM; in the assay on K562 it was 3320 nM. The TGI in the assay on LoVo [7] was 485 nM; in the assay on SK-BR-3, 810 nM. Besides, the GI50 in the assay with A549 (read-out: GI50) is 1160 nM; in assay [2], 975 nM; with HT-29, 432 nM; with DU-145 (read-out: GI50) it was 931 nM; in [3], 493 nM; in the assay with SK-MEL-28 [4] (read-out: GI50), 1190 nM. Also, the GI50 with LoVo [5] was 334 nM; in the assay on PANC-1, 1770 nM; in [6], 550 nM; with LNCaP it was 960 nM; in the assay on HeLa it was 965 nM; in the assay on K562, 1930 nM. The GI50 in the assay on LoVo [7] was found to be 299 nM; in the assay with SK-BR-3 it was 363 nM. The LC50 (concentration giving 50% net cell kill) in assay [2] was found to be 4290 nM. Further, the CC50 in the assay on HT-29 is 2240 nM; in the assay on DU-145 it was 3720 nM; in assay [3], 3220 nM; with SK-MEL-28 [4], 4500 nM; in the assay with LoVo [5], 1510 nM; with PANC-1 it was 5070 nM. The CC50 worked out at 3280 nM in assay [6]; 4260 nM in the assay on LNCaP; 4730 nM in the assay on HeLa; 5280 nM in the assay with K562; 1470 nM with LoVo [7]; 1980 nM with SK-BR-3.
